What was measured:
Format in all cases: functional
[1] = Growth inhibition of human OVCAR8 cells at 10 uM after 48 hrs by sulforhodamine B assay; settings: OVCAR-8, 48 h, read-out: GI
Outline: (§1)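 Run at NCI on the 60-line panel. Cells grown in RPMI 1640 with 5% FBS and 2 mM L-glutamine, plated at 5000–40,000 cells/well by doubling time, and held 24 h at 37 °C before dosing. Drug (DMSO stock) given at a single final 10 µM in triplicate wells for 48 h. Adherent cells fixed with cold TCA (10% final), suspension cells with 16% TCA. SRB stain read at 515 nm. Percent growth from Tz, C and Ti.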

MDA-MB-231 = experiment: Growth inhibition of human MDA-MB-231 cells at 10 uM after 48 hrs by sulforhodamine B assay; settings: MDA-MB-231, 48 h, read-out: GI; outline: as §1
[2] = Growth inhibition of human LOXIMVI cells at 10 uM after 48 hrs by sulforhodamine B assay; settings: LOX IMVI, read-out: GI; outline: as §1
[3] = Growth inhibition of human OVCAR3 cells at 10 uM after 48 hrs by sulforhodamine B assay; settings: OVCAR-3, 48 h, read-out: GI; outline: as §1
K562 = experiment: Growth inhibition of human K562 cells at 10 uM after 48 hrs by sulforhodamine B assay; settings: K562, 48 h, read-out: GI; outline: as §1
KM12 = experiment: Growth inhibition of human KM12 cells at 10 uM after 48 hrs by sulforhodamine B assay; settings: KM12, 48 h, read-out: GI; outline: as §1
[4] = Growth inhibition of human SNB75 cells at 10 uM after 48 hrs by sulforhodamine B assay; settings: SNB-75, 48 h, read-out: GI; outline: as §1
[5] = Growth inhibition of human SNB19 cells at 10 uM after 48 hrs by sulforhodamine B assay; settings: SNB-19, 48 h, read-out: GI; outline: as §1
NCI-H460 = experiment: Growth inhibition of human NCI-H460 cells at 10 uM after 48 hrs by sulforhodamine B assay; settings: NCI-H460, 48 h, read-out: GI; outline: as §1
NCI-H322M = experiment: Growth inhibition of human NCI-H322M cells at 10 uM after 48 hrs by sulforhodamine B assay; settings: read-out: GI; outline: as §1
HT-29 = experiment: Growth inhibition of human HT-29 cells at 10 uM after 48 hrs by sulforhodamine B assay; settings: HT-29, 48 h, read-out: GI; outline: as §1
MCF7 = experiment: Growth inhibition of human MCF7 cells at 10 uM after 48 hrs by sulforhodamine B assay; settings: MCF7, 48 h, read-out: GI; outline: as §1
[6] = Growth inhibition of human SF295 cells at 10 uM after 48 hrs by sulforhodamine B assay; settings: SF-295, 48 h, read-out: GI; outline: as §1
[7] = Growth inhibition of human DU145 cells at 10 uM after 48 hrs by sulforhodamine B assay; settings: DU-145, 48 h, read-out: GI; outline: as §1
[8] = Growth inhibition of human RPMI8226 cells at 10 uM after 48 hrs by sulforhodamine B assay; settings: RPMI-8226, 48 h, read-out: GI; outline: as §1
[9] = Growth inhibition of human BT549 cells at 10 uM after 48 hrs by sulforhodamine B assay; settings: BT-549, 48 h, read-out: GI; outline: as §1
NCI-H522 = experiment: Growth inhibition of human NCI-H522 cells at 10 uM after 48 hrs by sulforhodamine B assay; settings: NCI-H522, 48 h, read-out: GI; outline: as §1
[10] = Growth inhibition of human OVCAR4 cells at 10 uM after 48 hrs by sulforhodamine B assay; settings: OVCAR-4, 48 h, read-out: GI; outline: as §1
[11] = Growth inhibition of human OVCAR5 cells at 10 uM after 48 hrs by sulforhodamine B assay; settings: OVCAR-5, 48 h, read-out: GI; outline: as §1
[12] = Growth inhibition of human COLO205 cells at 10 uM after 48 hrs by sulforhodamine B assay; settings: COLO 205, 48 h, read-out: GI; outline: as §1
U-251 = experiment: Growth inhibition of human U251 cells at 10 uM after 48 hrs by sulforhodamine B assay; settings: U-251, 48 h, read-out: GI
Outline: (§2)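 NCI-60 panel, adherent cells grown in RPMI 1640 with 5% FBS and 2 mM L-glutamine, plated at 5000–40,000 cells/well and preincubated 24 h at 37 °C, 5% CO2. 10 µM final compound from DMSO stock, triplicate wells, 48 h. Fixed with cold TCA (10% final, 60 min, 4 °C) and stained with 0.4% SRB. Absorbance read at 515 nm; growth calculated against time-zero and control wells.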

786-0 = experiment: Growth inhibition of human 786-0 cells at 10 uM after 48 hrs by sulforhodamine B assay; settings: 786-0, 48 h, read-out: GI; outline: as §1
[13] = Growth inhibition of human UO31 cells at 10 uM after 48 hrs by sulforhodamine B assay; settings: UO-31, 48 h, read-out: GI; outline: as §2
A498 = experiment: Growth inhibition of human A498 cells at 10 uM after 48 hrs by sulforhodamine B assay; settings: A498, 48 h, read-out: GI; outline: as §1
ACHN = experiment: Growth inhibition of human ACHN cells at 10 uM after 48 hrs by sulforhodamine B assay; settings: read-out: GI; outline: as §1
Malme-3M = experiment: Growth inhibition of human MALME-3M cells at 10 uM after 48 hrs by sulforhodamine B assay; settings: read-out: GI; outline: as §1
SK-MEL-5 = experiment: Growth inhibition of human SK-MEL-5 cells at 10 uM after 48 hrs by sulforhodamine B assay; settings: SK-MEL-5, 48 h, read-out: GI; outline: as §1
[14] = Growth inhibition of human IGROV1 cells at 10 uM after 48 hrs by sulforhodamine B assay; settings: IGROV-1, 48 h, read-out: GI; outline: as §1
[15] = Growth inhibition of human HCT15 cells at 10 uM after 48 hrs by sulforhodamine B assay; settings: HCT-15, 48 h, read-out: GI; outline: as §1
[16] = Growth inhibition of human SF268 cells at 10 uM after 48 hrs by sulforhodamine B assay; settings: SF-268, 48 h, read-out: GI; outline: as §1
NCI-H23 = experiment: Growth inhibition of human NCI-H23 cells at 10 uM after 48 hrs by sulforhodamine B assay; settings: NCI-H23, 48 h, read-out: GI; outline: as §1
MDA-MB-468 = experiment: Growth inhibition of human MDA-MB-468 cells at 10 uM after 48 hrs by sulforhodamine B assay; settings: MDA-MB-468, 48 h, read-out: GI; outline: as §1
[17] = Growth inhibition of human HOP92 cells at 10 uM after 48 hrs by sulforhodamine B assay; settings: HOP-92, 48 h, read-out: GI; outline: as §1
[18] = Growth inhibition of human NCI-ADR-RES cells at 10 uM after 48 hrs by sulforhodamine B assay; settings: read-out: GI; outline: as §1
T47D = experiment: Growth inhibition of human T47D cells at 10 uM after 48 hrs by sulforhodamine B assay; settings: read-out: GI; outline: as §2
NCI-H226 = experiment: Growth inhibition of human NCI-H226 cells at 10 uM after 48 hrs by sulforhodamine B assay; settings: NCI-H226, 48 h, read-out: GI; outline: as §1

Row | SMILES | inhibition of growth at 10 µM [1] | inhibition of growth at 10 µM (MDA-MB-231) | inhibition of growth at 10 µM [2] | inhibition of growth at 10 µM [3] | inhibition of growth at 10 µM (K562) | inhibition of growth at 10 µM (KM12) | inhibition of growth at 10 µM [4] | inhibition of growth at 10 µM [5] | inhibition of growth at 10 µM (NCI-H460) | inhibition of growth at 10 µM (NCI-H322M) | inhibition of growth at 10 µM (HT-29) | inhibition of growth at 10 µM (MCF7) | inhibition of growth at 10 µM [6] | inhibition of growth at 10 µM [7] | inhibition of growth at 10 µM [8] | inhibition of growth at 10 µM [9] | inhibition of growth at 10 µM (NCI-H522) | inhibition of growth at 10 µM [10] | inhibition of growth at 10 µM [11] | inhibition of growth at 10 µM [12] | also measured
1 | COc1ccc(Cc2nnc(Nc3ccccc3)c3ccccc23)cc1 | < 30% | < 30% | < 30% | < 30% | < 30% | < 30% | < 30% | < 30% | < 30% | < 30% | < 30% | < 30% | < 30% | < 30% | 58% | < 30% | < 30% | < 30% | < 30% | < 30% | inhibition of growth at 10 µM (U-251): < 30%; inhibition of growth at 10 µM (786-0): < 30%; inhibition of growth at 10 µM [13]: 38%; inhibition of growth at 10 µM (A498): 35%; inhibition of growth at 10 µM (ACHN): < 30%; inhibition of growth at 10 µM (Malme-3M): < 30%; inhibition of growth at 10 µM (SK-MEL-5): < 30%; inhibition of growth at 10 µM [14]: < 30%; inhibition of growth at 10 µM [15]: < 30%; inhibition of growth at 10 µM [16]: < 30%; inhibition of growth at 10 µM (NCI-H23): < 30%; inhibition of growth at 10 µM (MDA-MB-468): < 30%; inhibition of growth at 10 µM [17]: 49%; inhibition of growth at 10 µM [18]: < 30%; inhibition of growth at 10 µM (T47D): < 30%; inhibition of growth at 10 µM (NCI-H226): < 30%
2 | COc1ccc(Cc2nnc(Nc3cccc(C(F)(F)F)c3)c3ccccc23)cc1 | 35% | 46% | < 30% | 48% | 49% | 40% | < 30% | 45% | 50% | < 30% | 49% | 35% | 38% | < 30% | 87% | < 30% | 45% | 31% | < 30% | < 30% | inhibition of growth at 10 µM (U-251): 44%; inhibition of growth at 10 µM (786-0): 33%; inhibition of growth at 10 µM [13]: 66%; inhibition of growth at 10 µM (A498): 40%; inhibition of growth at 10 µM (ACHN): 31%; inhibition of growth at 10 µM (Malme-3M): < 30%; inhibition of growth at 10 µM (SK-MEL-5): < 30%; inhibition of growth at 10 µM [14]: 37%; inhibition of growth at 10 µM [15]: 41%; inhibition of growth at 10 µM [16]: < 30%; inhibition of growth at 10 µM (NCI-H23): 42%; inhibition of growth at 10 µM (MDA-MB-468): 42%; inhibition of growth at 10 µM [17]: 63%; inhibition of growth at 10 µM [18]: 40%; inhibition of growth at 10 µM (T47D): 56%; inhibition of growth at 10 µM (NCI-H226): 40%
3 | COc1ccc(Cc2nnc(Nc3ccc(C#N)cc3)c3ccccc23)cc1 | < 30% | < 30% | < 30% | < 30% | < 30% | < 30% | < 30% | < 30% | < 30% | < 30% | < 30% | < 30% | < 30% | < 30% | < 30% | < 30% | < 30% | < 30% | < 30% | < 30% | inhibition of growth at 10 µM (U-251): < 30%; inhibition of growth at 10 µM (786-0): < 30%; inhibition of growth at 10 µM [13]: 49%; inhibition of growth at 10 µM (A498): 30%; inhibition of growth at 10 µM (ACHN): < 30%; inhibition of growth at 10 µM (Malme-3M): < 30%; inhibition of growth at 10 µM (SK-MEL-5): < 30%; inhibition of growth at 10 µM [14]: < 30%; inhibition of growth at 10 µM [15]: < 30%; inhibition of growth at 10 µM [16]: < 30%; inhibition of growth at 10 µM (NCI-H23): < 30%; inhibition of growth at 10 µM (MDA-MB-468): 30%; inhibition of growth at 10 µM [17]: 36%; inhibition of growth at 10 µM [18]: < 30%; inhibition of growth at 10 µM (T47D): 50%; inhibition of growth at 10 µM (NCI-H226): < 30%
